TRPC4 agonist: TRPC4 (mouse) channel activation; HEK293 TRPC4beta/mu-opioid, Fluo4 calcium fluorescence; hits give high values; B-score at 10 µM; 0.49% of 310,000 active; Q9QUQ5;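 active means B-score above 5 SD of library B-scores, and initial fluorescence ratio not above library mean plus 5 SD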;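 further: positive B-score marks a calcium rise read as TRPC4 activation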
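Technique: kinetic Fluo4 calcium fluorescence; Test system: TRPC4beta and mu-opioid receptor HEK293 stable cells; Measure: B-scored integrated calcium fluorescence ratio; Benchmarks: low control buffer alone, high control maximal DAMGO; Schedule: 45 min room-temperature Fluo4 loading, 110 s read.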
TRPC6 inhibitor: inhibitors of mouse TRPC6 channel. HEK293-TRPC6, membrane potential dye, ACh-evoked depolarization; hits give low values. Q61143. B-score at 10 µM. AID 2553. 1.1% of 310,000 active;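 active means B-score under library mean minus 3 SD, initial fluorescence not abnormally high, positive integrated signal ratio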;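 further: B-score derived from integrated fluorescence ratio over the kinetic read; more negative B-score means stronger inhibition of depolarization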
Target sequence (Q61143 whole entry, looked up): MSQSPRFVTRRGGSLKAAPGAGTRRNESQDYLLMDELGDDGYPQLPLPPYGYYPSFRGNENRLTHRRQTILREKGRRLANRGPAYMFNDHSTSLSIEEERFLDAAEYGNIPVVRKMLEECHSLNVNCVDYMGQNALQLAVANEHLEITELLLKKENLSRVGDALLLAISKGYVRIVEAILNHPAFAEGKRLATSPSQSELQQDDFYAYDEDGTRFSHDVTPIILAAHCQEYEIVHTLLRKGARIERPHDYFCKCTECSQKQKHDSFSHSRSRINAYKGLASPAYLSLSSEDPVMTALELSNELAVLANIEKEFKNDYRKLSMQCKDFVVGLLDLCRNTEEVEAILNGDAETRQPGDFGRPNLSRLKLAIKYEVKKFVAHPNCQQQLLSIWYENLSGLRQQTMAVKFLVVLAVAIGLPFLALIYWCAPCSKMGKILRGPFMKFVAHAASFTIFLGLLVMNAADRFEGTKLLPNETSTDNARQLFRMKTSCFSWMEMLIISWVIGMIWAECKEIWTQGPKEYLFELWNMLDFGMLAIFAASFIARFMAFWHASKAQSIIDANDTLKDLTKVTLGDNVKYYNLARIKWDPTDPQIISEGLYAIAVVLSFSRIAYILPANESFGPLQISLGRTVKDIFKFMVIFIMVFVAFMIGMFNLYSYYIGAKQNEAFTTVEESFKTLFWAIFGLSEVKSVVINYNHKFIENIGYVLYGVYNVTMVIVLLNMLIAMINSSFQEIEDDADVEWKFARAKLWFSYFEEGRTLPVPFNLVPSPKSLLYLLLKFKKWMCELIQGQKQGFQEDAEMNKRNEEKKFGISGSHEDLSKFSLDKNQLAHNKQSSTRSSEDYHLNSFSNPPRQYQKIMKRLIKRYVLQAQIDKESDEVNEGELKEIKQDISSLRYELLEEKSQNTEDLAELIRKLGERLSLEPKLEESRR
TRPC4 PAM: allosterically enhances the mouse TRPC4 cation channel | Q9QUQ5 | HEK293 TRPC4beta/mu-opioid, DAMGO EC20, Fluo-4 Ca2+ flux; hits give high values | B-score at 10 µM | 0.42% of 310,000 active;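 active means B-score of calcium response area above 5 SD of library B-scores, with initial fluorescence ratio within 5 SD of library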
DSG3 Ab inh: inhibitors of pemphigus antibody binding to human desmoglein-3 | P32926 | DSG3-coupled beads, scFv-anti-DSG3-GFP binding, flow cytometry; hits give low values | binding (percent of control), % at 10 µM | 0.48% of 310,000 active;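 active means binding more than 3 SD below its plate's average and above zero; inconclusive means below that plate limit but binding exactly zero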;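 further: hits lower antibody fragment binding to DSG3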
TRPC6 act: activates the mouse TRPC6 cation channel. Q61143. 0.13% of 310,000 active. B-score at 10 µM. HEK293-TRPC6 membrane potential dye fluorescence; hits give high values;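 active means B-score of the integrated fluorescence ratio above library mean plus 3 SD, and starting fluorescence ratio within library mean plus 5 SD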;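 further: higher score means more depolarization so channel activation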
TRPC4 inh: inhibitors of mouse TRPC4 channel. Q9QUQ5. 0.39% of 300,000 active. HEK293 TRPC4beta/mu-opioid, DAMGO-evoked Fluo4 calcium flux; hits give low values. B-score at 10 µM;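 active means B-score over 3 SD under the library average, no early fluorescence shift, positive overall ratio signal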
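Assay system: HEK293 cells with stable TRPC4beta plus mu-opioid receptor expression; Probe or stimulus: DAMGO in two steps, submaximal then maximal; Dosing: single-point compound dosing; Measured by: Fluo4 calcium-dye fluorescence, kinetic read; Read-out basis: B score from integrated Fluo4 fluorescence ratio.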
Of the large screens only hits and unclear results are named; the others gave an inactive call. Rows were chosen to be rich in hits. Some 2.5% of all compounds tested hit in one or more screens of this group.

CCn1c2ccc(C)cc2c2nnc(NN)nc21	none
COC(=O)[C@@]12CCCCN1[C@H](c1ccc(-c3ccc(C(C)=O)cc3)cc1)[C@@H]1C(=O)N(C)C(=O)[C@@H]12	TRPC4 PAM 43
Cc1ccc(NP(=O)(c2ccc(N(C)C)cc2NC(=O)c2cccs2)N2CCOCC2)cc1Cl (configuration not stated)	DSG3 Ab inh 85.3
O=C(COC(=O)C12CC3CC(CC(C3)C1)C2)Nc1nccs1	none
CC(=O)N1CCN(c2ccc(OC[C@H]3CO[C@](Cn4ccnc4)(c4ccc(Cl)cc4Cl)O3)cc2)CC1	TRPC4 agonist 52
COc1cc([N+](=O)[O-])ccc1-c1ccc(/C=N/NC(=O)c2ccccc2O)o1	none (no result: DSG3 Ab inh)
O=C(NCCCN1CCOCC1)C1CCN(S(=O)(=O)c2c(Cl)cccc2Cl)CC1	TRPC4 PAM 15
O=C(NCCCn1ccnc1)C1CCN(S(=O)(=O)c2cc([N+](=O)[O-])ccc2Cl)CC1	none (no result: TRPC4 agonist, TRPC6 inhibitor, TRPC4 PAM, TRPC6 act, TRPC4 inh)
O=C(c1cc2cc(Cl)ccc2[nH]1)N1CCN(Cc2ccc3c(c2)OCO3)CC1	none
Cc1nn(Cc2ccccc2Cl)c2sc(C(=O)Nc3ccccc3N3CCOCC3)cc12	none
O=C(Nc1ccccc1)N1CCN(c2nc3ccccc3s2)CC1	TRPC4 agonist 43
CC(OC(=O)CNC(=O)c1ccccc1F)C(=O)Nc1nc(-c2ccccc2)cs1 (configuration not stated)	TRPC4 inh -6 (no result: DSG3 Ab inh)
CCC(C)NC(=O)Cn1c(COc2ccc(Cl)cc2Cl)nc2ccccc21 (configuration not stated)	DSG3 Ab inh -1.1
C=CCn1c(SCC(=O)Nc2ccc(N3CCOCC3)cc2)nc2ccccc2c1=O	none
Cc1nc2ccc(NC(=O)CCS(=O)(=O)c3ccc(Cl)cc3)cc2s1	DSG3 Ab inh -174
Cc1cc(Cl)c(Cl)cc1S(=O)(=O)NCCCn1ccnc1	TRPC4 PAM 11
CCN1C(=O)/C(=C\N2CCCc3ccccc32)SC1=S	TRPC4 PAM 20
CC(C)C(NC(=O)c1ccc(C(C)(C)C)cc1)C(=O)NCC(c1ccccc1)N(C)C (configuration not stated)	TRPC4 inh -7
CC(=O)Nc1cc(=O)c2cccnc2[nH]1	DSG3 Ab inh 73 (no result: TRPC4 agonist, TRPC6 inhibitor, TRPC4 PAM, TRPC6 act, TRPC4 inh)
O=c1[nH][nH]c(=O)c(Cl)c1Cl	none (no result: TRPC4 agonist, TRPC6 inhibitor, TRPC4 PAM, TRPC6 act, TRPC4 inh)
Cc1nc(NS(=O)(=O)c2ccccc2)sc1NC(=O)Nc1ccccc1	DSG3 Ab inh 28
CC(=O)NC(CCS(C)(=O)=O)C(=O)Nc1nc(C)cs1 (configuration not stated)	DSG3 Ab inh 81
COc1cccc(CN2CCCC(C(=O)c3ccc4c(c3)OCO4)C2)c1OC (configuration not stated)	none
COc1ccc(-c2csc(NC(=O)Cc3cccc4ccccc34)c2C(=O)O)cc1	TRPC4 inh -7
CCCCOc1ccc(C(=O)NNC(=O)c2cnccn2)cc1OC	none (no result: TRPC4 agonist, TRPC6 inhibitor, TRPC4 PAM, TRPC6 act, TRPC4 inh)
COc1cccc(C(=O)NCCCN2CCN(CCCNC(=O)c3cccc(OC)c3)CC2)c1	TRPC4 PAM 12
CC(C)CC(=O)N1CCN(C(=O)c2ccc(-c3ccccc3)cc2)CC1	none
COc1ccc(C(C)=O)cc1COc1ccc(Cl)cc1Cl	DSG3 Ab inh 83
CSc1ccc(CCNC(=O)C2CCCN(S(=O)(=O)N3CCOCC3)C2)cc1 (configuration not stated)	DSG3 Ab inh 77
CCCCN(CCCC)c1nn[nH]n1	none (no result: TRPC4 agonist, TRPC6 inhibitor, TRPC4 PAM, TRPC6 act, TRPC4 inh)
Cc1nc(C(F)(F)F)c(C(=O)N/N=C(\N)c2ccccn2)s1	none
O=C(NCCCN1CCN(CCCNC(=O)c2ccc3c(c2)OCO3)CC1)c1ccc2c(c1)OCO2	TRPC4 agonist 138
Cc1cccn2c(=O)c(/C=N/O)c(N3CCCC3)nc12	TRPC4 inh -8 (no result: DSG3 Ab inh)
S=C(NCCc1ccccc1)NC1CC2CCC(C1)N2Cc1ccccc1 (configuration not stated)	none
Cc1onc(-c2ccccc2)c1C(=O)NNC(=S)NC(=O)c1ccc(Br)cc1	TRPC4 agonist 250
CN(C(=O)COC(=O)CCCN1C(=O)c2cccc3cccc(c23)C1=O)C1CCS(=O)(=O)C1 (configuration not stated)	none
CCOc1cc(/C=N/NC(=O)C2CC2)ccc1OC(C)C	none
C[C@]12C(=O)N(c3ccc(Br)cc3)C(=O)N1[C@H]1c3ccccc3OC[C@@H]1[C@H]2c1ccccc1	none (no result: TRPC4 agonist, TRPC6 inhibitor, TRPC4 PAM, TRPC6 act, TRPC4 inh)
Clc1c(-c2nnc3n2CCCCC3)sc2ccccc12	none
CCOC(=O)CCc1c(C)nc(-n2[nH]c(C)c(CCO)c2=O)[nH]c1=O	none
O=S(=O)(c1ccc2ccccc2c1)N1CCN(C(=S)Nc2ccc(F)c(Cl)c2)CC1	none
OC1COCOC1C(O)C1OCOCC1O (configuration not stated)	none (no result: TRPC4 agonist, TRPC6 inhibitor, TRPC4 PAM, TRPC6 act, TRPC4 inh)
CS(=O)(=O)c1cnc(-c2ccccc2)nc1-c1ccccc1Cl	none
COc1ccc2c(Cl)c(-c3nnc4n3CCCCC4)sc2c1	TRPC4 agonist 167
COC(=O)c1sccc1NC(=S)N1CCN(C)CC1	TRPC4 agonist 50
COC(=O)c1ccc(=O)c2nc3/c(=C/O)c(O)cc(=O)c3[nH]c12	DSG3 Ab inh 50 (no result: TRPC4 agonist, TRPC6 inhibitor, TRPC4 PAM, TRPC6 act, TRPC4 inh)
CN(C)c1nc(N)ncc1-c1ccc(Oc2ccccc2)cc1	DSG3 Ab inh 78.7
c1ccc(Cn2c3ccccc3c3nnc(SCCN4CCCCC4)nc32)cc1	none
O=C(CSCc1cccc(Cl)c1)N1CCN(Cc2ccc3c(c2)OCO3)CC1	DSG3 Ab inh inconclusive, TRPC4 inh -7
O=C(NCCCN1CCN(CCCNC(=O)c2cccc(Cl)c2)CC1)c1cccc(Cl)c1	TRPC4 PAM 18
COc1ccc(CCNC(=O)C2CCCN(S(=O)(=O)N3CCCCCC3)C2)cc1OC (configuration not stated)	none
Cc1ccn2cc(CCNC(=O)C3CC=CCC3C(=O)O)nc2c1 (configuration not stated)	TRPC4 agonist 202
O=C(Oc1cccc(C(=S)N2CCOCC2)c1)c1ccccc1	DSG3 Ab inh -24
COc1cc(CNc2ccc(CNc3ncn[nH]3)cc2)cc(Cl)c1OCc1ccccc1	DSG3 Ab inh 82.5
O=C(CCCN1C(=O)/C(=C/c2ccccc2Cl)SC1=S)Nc1ccccn1	none
CC(=O)c1ccc(NC(=O)N2C3CCC2CC(O)(c2cccnc2)C3)cc1 (configuration not stated)	none
Cc1ccc(NC(=O)CSc2ccc(C(N)=O)cc2[N+](=O)[O-])cc1C	DSG3 Ab inh 69
CCN1C(=O)/C(=C/N2CCc3ccccc32)SC1=S	none
O=C(NCc1ccccc1)C12CN(Cc3ccccc3)CC1C(c1cccc([N+](=O)[O-])c1)=NO2 (configuration not stated)	none

Source: PubChem BioAssay
